# Assay results as given in ChEMBL document CHEMBL1240350, “In vitro activity of CEM-101 against Streptococcus pneumoniae and Streptococcus pyogenes with defined macrolide resistance mechanisms” (Antimicrob Agents Chemother, 2010).
# Experiments:
# Streptococcus pyogenes [1] = assay: Antibacterial activity against Streptococcus pyogenes harboring mef(A) gene after overnight incubation by agar dilution method; type: functional
# Summary of the method: (§1)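 Clinical isolates collected 1998–2008, with macrolide-resistance genes confirmed by PCR. MICs by agar dilution on Mueller-Hinton agar with 5% sheep blood. Inoculum 10^4 CFU/spot, incubated overnight at 35°C in ambient air. S. pneumoniae ATCC 49619 was the quality-control strain in every run.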
# Streptococcus pyogenes [2] = assay: Antibacterial activity against macrolide-resistant Streptococcus pyogenes harboring erm(B) gene after overnight incubation by agar dilution method; type: functional
# Summary of the method: (§2)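 Agar dilution MICs on Mueller-Hinton agar with 5% sheep blood. Inoculum 10^4 CFU/spot, incubated overnight at 35°C in ambient air. Clinical S. pneumoniae or group A streptococcal isolates; resistance genotypes (erm(B), erm(A), mef(A)/mef(E)) were assigned by PCR. S. pneumoniae ATCC 49619 served as QC strain in each run. Range, MIC50 and MIC90 reported per phenotype group.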
# Streptococcus pyogenes [3] = assay: Antibacterial activity against macrolide-resistant Streptococcus pyogenes 2011 harboring mef(A) gene after overnight incubation by agar dilution method
# Streptococcus pyogenes [4] = assay: Antibacterial activity against macrolide-resistant Streptococcus pyogenes 2094 harboring erm(A) gene after 6 passages and 10 compound-free subculturing by retest method
# Streptococcus pyogenes [5] = assay: Antibacterial activity against Streptococcus pyogenes harboring mutation in L4 ribosomal protein after overnight incubation by agar dilution method; type: functional; summary of the method: as §1
# Streptococcus pneumoniae [6] = assay: Antibacterial activity against macrolide-susceptible Streptococcus pneumoniae 7127 harboring S20N mutation in L4 ribosomal protein and A105V mutation in L22 ribosomal protein after 29 passages and 10 compound-free subculturing by retest method; type: functional
# Streptococcus pyogenes [7] = assay: Antibacterial activity against macrolide-resistant Streptococcus pyogenes 237 harboring mutation in L4 ribosomal protein after overnight incubation by agar dilution method
# Streptococcus pyogenes [8] = assay: Antibacterial activity against macrolide-resistant Streptococcus pyogenes 2094 harboring erm(A) gene after 22 passages and 10 compound-free subculturing by retest method
# Streptococcus pneumoniae [9] = assay: Antibacterial activity against penicillin-intermediate Streptococcus pneumoniae after overnight incubation by agar dilution method; type: functional
# Summary of the method: (§3)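 Agar dilution on Mueller-Hinton agar supplemented with 5% sheep blood, inoculum 10^4 CFU/spot, read after overnight incubation at 35°C in ambient air. Clinical isolates with defined genotypes; S. pneumoniae ATCC 49619 quality control strain included in each run. MIC50/MIC90 are MICs inhibiting 50% and 90% of isolates.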
# Streptococcus pyogenes [10] = assay: Antibacterial activity against macrolide-susceptible Streptococcus pyogenes after overnight incubation by agar dilution method; type: functional; summary of the method: as §3
# Streptococcus pneumoniae [11] = assay: Antibacterial activity against macrolide-resistant Streptococcus pneumoniae harboring erm(B) and mef(A) gene after overnight incubation by agar dilution method; type: functional; summary of the method: as §2
# Streptococcus pneumoniae [12] = assay: Antibacterial activity against macrolide-susceptible Streptococcus pneumoniae after overnight incubation by agar dilution method; type: functional; summary of the method: as §2
# Streptococcus pneumoniae [13] = assay: Antibacterial activity against macrolide-susceptible Streptococcus pneumoniae 1077 after 43 passages and 10 compound-free subculturing by retest method; type: functional
# Streptococcus pneumoniae [14] = assay: Antibacterial activity against macrolide-resistant Streptococcus pneumoniae 3009 harboring mutation in 23S rRNA after 25 passages and 10 compound-free subculturing by retest method; type: functional
# Streptococcus pyogenes [15] = assay: Antibacterial activity against macrolide-resistant Streptococcus pyogenes 237 harboring mutation in L4 ribosomal protein after 50 passages following overnight incubation by agar dilution method
# Streptococcus pneumoniae [16] = assay: Antibacterial activity against macrolide-resistant Streptococcus pneumoniae 3009 harboring mutation in 23S rRNA after overnight incubation by agar dilution method; type: functional
# Streptococcus pyogenes [17] = assay: Antibacterial activity against macrolide-resistant Streptococcus pyogenes harboring erm(A) gene after overnight incubation by agar dilution method; type: functional; summary of the method: as §2
# Streptococcus pyogenes [18] = assay: Antibacterial activity against macrolide-resistant Streptococcus pyogenes 2094 harboring erm(A) gene after 34 passages and 10 compound-free subculturing by retest method
# Streptococcus pyogenes [19] = assay: Antibacterial activity against macrolide-resistant Streptococcus pyogenes 2094 harboring erm(A) gene after 43 passages and 10 compound-free subculturing by retest method
# Streptococcus pneumoniae [20] = assay: Antibacterial activity against quinolone-resistant Streptococcus pneumoniae after overnight incubation by agar dilution method; type: functional
# Summary of the method: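 Agar dilution on Mueller-Hinton agar supplemented with 5% sheep blood. Inoculum 10^4 CFU/spot, incubated overnight at 35°C in ambient air. Test strains were clinical pneumococcal isolates. S. pneumoniae ATCC 49619 was included as the quality control strain in each run. MIC range, MIC50 and MIC90 were reported for each susceptibility category.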
# Streptococcus pyogenes [21] = assay: Antibacterial activity against Streptococcus pyogenes harboring erm(B) gene after overnight incubation by agar dilution method; type: functional; summary of the method: as §1
# Streptococcus pneumoniae [22] = assay: Antibacterial activity against macrolide-resistant Streptococcus pneumoniae 2686 harboring mutation in L4 ribosomal protein after overnight incubation by agar dilution method; type: functional
# Streptococcus pneumoniae [23] = assay: Antibacterial activity against Streptococcus pneumoniae harboring mutation in L4 ribosomal protein after overnight incubation by agar dilution method; type: functional; summary of the method: as §1
# Streptococcus pneumoniae [24] = assay: Antibacterial activity against macrolide-susceptible Streptococcus pneumoniae 7127 harboring S20N mutation in L4 ribosomal protein and A105V mutation in L22 ribosomal protein after 43 passages and 10 compound-free subculturing by retest method; type: functional
# Streptococcus pneumoniae [25] = assay: Antibacterial activity against macrolide-resistant Streptococcus pneumoniae harboring mef(A) gene after overnight incubation by agar dilution method; type: functional; summary of the method: as §2
# Streptococcus pyogenes [26] = assay: Antibacterial activity against macrolide-resistant Streptococcus pyogenes 2368 harboring erm(B) gene after 18 passages and 10 compound-free subculturing by retest method
# Streptococcus pyogenes [27] = assay: Antibacterial activity against macrolide-resistant Streptococcus pyogenes 2368 harboring erm(B) gene after 6 passages and 10 compound-free subculturing by retest method
# Streptococcus pneumoniae [28] = assay: Antibacterial activity against Streptococcus pneumoniae harboring erm(A) gene after overnight incubation by agar dilution method; type: functional; summary of the method: as §1
# Streptococcus pneumoniae [29] = assay: Antibacterial activity against macrolide-susceptible Streptococcus pneumoniae 7127 harboring S20N mutation in L4 ribosomal protein and A105V mutation in L22 ribosomal protein after overnight incubation by agar dilution method; type: functional
# Streptococcus pneumoniae [30] = assay: Antibacterial activity against macrolide-resistant Streptococcus pneumoniae 2686 harboring mutation in L4 ribosomal protein after 14 passages and 10 compound-free subculturing by retest method; type: functional
# Streptococcus pneumoniae [31] = assay: Antibacterial activity against macrolide-resistant Streptococcus pneumoniae 24 harboring erm(B) gene after 14 passages and 10 compound-free subculturing by retest method; type: functional
# Summary of the method: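 Multistep selection by daily serial passage in subinhibitory drug concentrations. Medium was cation-adjusted Mueller-Hinton broth plus 5% lysed horse blood. Each day the next inoculum came from the tube 1–2 dilutions below the MIC whose turbidity matched the growth control, for up to 50 days. Clone MICs by CLSI macrodilution; identity to the parent confirmed by SmaI PFGE.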
# [32] = Streptococcus pneumoniae, 24, read-out: MIC
smiles,measurement,setting,value
CC[C@H]1OC(=O)[C@H](C)C(=O)[C@H](C)[C@@H](O[C@@H]2O[C@H](C)C[C@H](N(C)C)[C@H]2O)[C@](C)(OC)C[C@@H](C)C(=O)[C@H](C)[C@H]2N(CCCCn3cnc(-c4cccnc4)c3)C(=O)O[C@]12C [TELITHROMYCIN],MIC50,Streptococcus pyogenes [1],0.5 mg/L
same,MIC90,Streptococcus pyogenes [1],1 mg/L
same,MIC50,Streptococcus pyogenes [2],8 mg/L
same,MIC90,Streptococcus pyogenes [2],16 mg/L
same,MIC,Streptococcus pyogenes [3],0.5 mg/L
same,MIC,Streptococcus pyogenes [4],0.03 mg/L
same,MIC,Streptococcus pyogenes [5],0.06 mg/L
same,MIC,Streptococcus pneumoniae [6],0.016 mg/L
same,MIC,Streptococcus pyogenes [7],0.06 mg/L
same,MIC,Streptococcus pyogenes [8],0.125 mg/L
same,MIC50,Streptococcus pneumoniae [9],0.06 mg/L
same,MIC90,Streptococcus pneumoniae [9],0.5 mg/L
same,MIC50,Streptococcus pyogenes [10],0.06 mg/L
same,MIC90,Streptococcus pyogenes [10],0.06 mg/L
same,MIC50,Streptococcus pneumoniae [11],0.5 mg/L
same,MIC90,Streptococcus pneumoniae [11],1 mg/L
same,MIC50,Streptococcus pneumoniae [12],0.03 mg/L
same,MIC90,Streptococcus pneumoniae [12],0.03 mg/L
same,MIC,Streptococcus pneumoniae [13],0.06 mg/L
same,MIC,Streptococcus pneumoniae [14],0.06 mg/L
same,MIC,Streptococcus pyogenes [15],0.125 mg/L
same,MIC,Streptococcus pneumoniae [16],0.016 mg/L
same,MIC50,Streptococcus pyogenes [17],0.06 mg/L
same,MIC90,Streptococcus pyogenes [17],0.125 mg/L
same,MIC,Streptococcus pyogenes [18],0.03 mg/L
same,MIC,Streptococcus pyogenes [19],0.5 mg/L
same,MIC50,Streptococcus pneumoniae [20],0.03 mg/L
same,MIC90,Streptococcus pneumoniae [20],0.125 mg/L
same,MIC50,Streptococcus pyogenes [21],8 mg/L
same,MIC90,Streptococcus pyogenes [21],16 mg/L
same,MIC,Streptococcus pneumoniae [22],0.06 mg/L
same,MIC50,Streptococcus pneumoniae [23],0.125 mg/L
same,MIC90,Streptococcus pneumoniae [23],0.25 mg/L
same,MIC,Streptococcus pneumoniae [24],0.008 mg/L
same,MIC50,Streptococcus pneumoniae [25],0.125 mg/L
same,MIC90,Streptococcus pneumoniae [25],0.25 mg/L
same,MIC,Streptococcus pyogenes [26],> 64 mg/L
same,MIC,Streptococcus pyogenes [27],> 64 mg/L
same,MIC,Streptococcus pneumoniae [28],0.03 mg/L
same,MIC,Streptococcus pneumoniae [29],0.008 mg/L
same,MIC,Streptococcus pneumoniae [30],0.06 mg/L
CC[C@H]1OC(=O)[C@@](C)(F)C(=O)[C@H](C)[C@@H](O[C@@H]2O[C@H](C)C[C@H](N(C)C)[C@H]2O)[C@](C)(OC)C[C@@H](C)C(=O)[C@H](C)[C@H]2N(CCCCn3cc(-c4cccc(N)c4)nn3)C(=O)O[C@]12C [SOLITHROMYCIN],MIC50,Streptococcus pyogenes [2],0.5 mg/L
same,MIC90,Streptococcus pyogenes [2],1 mg/L
same,MIC,Streptococcus pyogenes [4],0.016 mg/L
same,MIC,Streptococcus pneumoniae [31],0.06 mg/L
same,MIC,Streptococcus pneumoniae [31]; [32],0.06 mg/L
same,MIC,Streptococcus pyogenes [5],0.06 mg/L
same,MIC,Streptococcus pneumoniae [6],0.016 mg/L
same,MIC,Streptococcus pyogenes [7],0.03 mg/L
same,MIC,Streptococcus pyogenes [8],0.03 mg/L
same,MIC50,Streptococcus pneumoniae [9],0.03 mg/L
same,MIC90,Streptococcus pneumoniae [9],0.25 mg/L
same,MIC50,Streptococcus pyogenes [10],0.015 mg/L
same,MIC90,Streptococcus pyogenes [10],0.03 mg/L
same,MIC50,Streptococcus pneumoniae [11],0.125 mg/L
same,MIC90,Streptococcus pneumoniae [11],0.25 mg/L
same,MIC50,Streptococcus pneumoniae [12],0.008 mg/L
same,MIC90,Streptococcus pneumoniae [12],0.015 mg/L
same,MIC,Streptococcus pneumoniae [13],0.06 mg/L
same,MIC,Streptococcus pneumoniae [14],0.03 mg/L
same,MIC,Streptococcus pneumoniae [16],0.016 mg/L
same,MIC50,Streptococcus pyogenes [17],0.03 mg/L
same,MIC90,Streptococcus pyogenes [17],0.125 mg/L
same,MIC,Streptococcus pyogenes [18],0.03 mg/L
same,MIC,Streptococcus pyogenes [19],0.25 mg/L
same,MIC50,Streptococcus pneumoniae [20],0.008 mg/L
same,MIC90,Streptococcus pneumoniae [20],0.06 mg/L
same,MIC50,Streptococcus pyogenes [21],0.5 mg/L
same,MIC90,Streptococcus pyogenes [21],1 mg/L
same,MIC,Streptococcus pneumoniae [22],0.03 mg/L
same,MIC,Streptococcus pneumoniae [24],0.004 mg/L
same,MIC50,Streptococcus pneumoniae [25],0.03 mg/L
same,MIC90,Streptococcus pneumoniae [25],0.125 mg/L
same,MIC,Streptococcus pyogenes [26],8 mg/L
same,MIC,Streptococcus pyogenes [27],0.5 mg/L
same,MIC,Streptococcus pneumoniae [28],0.008 mg/L
same,MIC,Streptococcus pneumoniae [29],0.008 mg/L
same,MIC,Streptococcus pneumoniae [30],0.03 mg/L
CC[C@H]1OC(=O)[C@H](C)[C@@H](O[C@H]2C[C@@](C)(OC)[C@@H](O)[C@H](C)O2)[C@H](C)[C@@H](O[C@@H]2O[C@H](C)C[C@H](N(C)C)[C@H]2O)[C@](C)(O)C[C@@H](C)CN(C)[C@H](C)[C@@H](O)[C@]1(C)O [AZITHROMYCIN],MIC50,Streptococcus pyogenes [1],8 mg/L
same,MIC90,Streptococcus pyogenes [1],8 mg/L
same,MIC50,Streptococcus pyogenes [2],> 64 mg/L
same,MIC90,Streptococcus pyogenes [2],> 64 mg/L
same,MIC,Streptococcus pyogenes [3],4 mg/L
same,MIC,Streptococcus pyogenes [4],> 64 mg/L
same,MIC,Streptococcus pneumoniae [31]; [32],> 64 mg/L
same,MIC,Streptococcus pyogenes [5],2 mg/L
same,MIC,Streptococcus pneumoniae [6],1 mg/L
same,MIC,Streptococcus pyogenes [7],4 mg/L
same,MIC,Streptococcus pyogenes [8],> 64 mg/L
same,MIC50,Streptococcus pneumoniae [9],> 64 mg/L
same,MIC90,Streptococcus pneumoniae [9],> 64 mg/L
same,MIC50,Streptococcus pyogenes [10],0.125 mg/L
same,MIC90,Streptococcus pyogenes [10],0.25 mg/L
same,MIC50,Streptococcus pneumoniae [12],0.125 mg/L
same,MIC,Streptococcus pneumoniae [13],0.03 mg/L
same,MIC,Streptococcus pneumoniae [14],> 64 mg/L
same,MIC,Streptococcus pyogenes [15],8 mg/L
same,MIC,Streptococcus pneumoniae [16],> 64 mg/L
same,MIC50,Streptococcus pyogenes [17],16 mg/L
same,MIC90,Streptococcus pyogenes [17],> 64 mg/L
same,MIC,Streptococcus pyogenes [18],16 mg/L
same,MIC,Streptococcus pyogenes [19],4 mg/L
same,MIC50,Streptococcus pneumoniae [20],0.125 mg/L
same,MIC50,Streptococcus pyogenes [21],> 64 mg/L
same,MIC90,Streptococcus pyogenes [21],> 64 mg/L
same,MIC,Streptococcus pneumoniae [22],> 64 mg/L
same,MIC,Streptococcus pneumoniae [24],0.03 mg/L
same,MIC50,Streptococcus pneumoniae [25],4 mg/L
same,MIC90,Streptococcus pneumoniae [25],8 mg/L
same,MIC,Streptococcus pyogenes [26],> 64 mg/L
same,MIC,Streptococcus pyogenes [27],> 64 mg/L
same,MIC,Streptococcus pneumoniae [28],2 mg/L
same,MIC,Streptococcus pneumoniae [29],0.06 mg/L
same,MIC,Streptococcus pneumoniae [30],> 64 mg/L
